Test results reported in ChEMBL document CHEMBL1641503, “5-Non-amino aromatic substituted naphthalimides as potential antitumor agents: Synthesis via Suzuki reaction, antiproliferative activity, and DNA-binding behavior” (Bioorg Med Chem, 2011).
Calls of active or inactive are those of the source. No cut-off for these calls is given here.

What was measured:
Calf thymus DNA [1] = assay: Binding affinity to calf thymus DNA by fluorescence assay; format: nucleic-acid assay; conditions: Bos taurus
In short: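 CT-DNA held at 50 µM with compound 1 to 25 µM in Tris–HCl (30 mM, pH 7.5); compound without DNA as control. Solutions ultrasonically shaken 1 day at 25 °C in the dark. Fluorescence read at 350 nm excitation. Scatchard binding constant K_b derived from quenching (F0 vs F1) via Scatchard plot.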

[2] = Antiproliferative activity against mouse P388D1 cells after 48 hrs by MTT assay; format: functional, cell-based; conditions: P388D1, 48 h
In short: (§1)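 Cells seeded at 2.5 × 10⁴/well in 1640 complete medium, 37 °C, 5% CO₂, 24 h; compounds added at 100 to 0.01 µM for 48 h; D-Hank's buffer negative control. Cells washed twice with PBS, MTT (0.5 g/L in PBS, in complete medium) 4 h, DMSO to dissolve; absorbance at 492 nm (reference 630 nm). At least three experiments; mean percentage absorbance plotted against concentration.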

HeLa = assay: Antiproliferative activity against human HeLa cells after 48 hrs by MTT assay; format: functional, cell-based; in short: as §1
Calf thymus DNA [3] = assay: Binding affinity to calf thymus DNA at 10 uM by circular dichroism assay; format: nucleic-acid assay; conditions: Bos taurus
In short: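 CD spectra of CT-DNA (100 µM) with compound at 10 µM in Tris–HCl buffer (pH 7.0), 1-cm quartz cell, 200–600 nm; buffer spectrum subtracted.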

Calf thymus DNA [4] = assay: Binding affinity to calf thymus DNA assessed as increase of viscosity of DNA solution at 100 uM; format: nucleic-acid assay; conditions: Bos taurus
In short: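 Ubbelohde viscometry at 25 ± 0.1 °C. CT-DNA 100 µM in Tris–HCl (30 mM, pH 7.5), kept at 4 °C overnight, sonicated 10 min, filtered 0.45 µm. Flow time measured three times per sample and averaged, corrected for buffer. (η/η0)^1/3 plotted versus compound/DNA ratio.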

Kb (Calf thymus DNA [1])	IC50 (HeLa)	Activity (Calf thymus DNA [3])	Activity (Calf thymus DNA [4])	Structure (SMILES)	IC50 [2]
11.8 ×10⁵ /M				CN(C)CCN1C(=O)c2cccc3cc(-c4ccc(C(F)(F)F)cc4)cc(c23)C1=O	
10.8 ×10⁵ /M	45.8 µM			Cc1ccc(-c2cc3c4c(cccc4c2)C(=O)N(CCN(C)C)C3=O)cc1	2.19 µM
13.2 ×10⁵ /M	3.1 µM	Active	Active	CN(C)CCN1C(=O)c2cccc3cc(-c4cccs4)cc(c23)C1=O	0.68 µM
14.8 ×10⁵ /M	4.7 µM			CN(C)CCN1C(=O)c2cccc3cc(-c4cccc([N+](=O)[O-])c4)cc(c23)C1=O	0.38 µM
12.8 ×10⁵ /M	5.3 µM			CN(C)CCN1C(=O)c2cccc3cc(-c4ccc(F)c(F)c4)cc(c23)C1=O	0.98 µM
12.4 ×10⁵ /M				CN(C)CCN1C(=O)c2cccc3cc(-c4ccc(F)cc4)cc(c23)C1=O	
10.8 ×10⁵ /M	5.7 µM	Active	Active	CN(C)CCN1C(=O)c2cccc3cc(-c4ccccc4)cc(c23)C1=O	0.68 µM

Structure (SMILES)	Kb (Calf thymus DNA [1])	IC50 (HeLa)	Activity (Calf thymus DNA [3])	Activity (Calf thymus DNA [4])	IC50 [2]
CN(C)CCN1C(=O)c2cccc3cc(N)cc(c23)C1=O [AMONAFIDE]	1.05 ×10⁵ /M	6.02 µM			0.68 µM
